The text below walks through data of ChEMBL document CHEMBL4004812, “Semisynthesis of (-)-Rutamarin Derivatives and Their Inhibitory Activity on Epstein-Barr Virus Lytic Replication” (J Nat Prod, 2017).

One series deals with Human gammaherpesvirus 4. The series is described as follows: Inhibition of TPA/sodium butyrate-induced EBV lytic DNA replication in human P3HR1 cells incubated for 48 hrs post TPA/sodium butyrate induction by real-time PCR method. The following applies: for IC50: human gammaherpesvirus 4, P3HR-1, 48 h. The series is classed as functional, cell-based. The essentials: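 P3HR-1 cells were induced with TPA (20 ng/mL) plus sodium butyrate (0.3 mM) and given varied compound concentrations 3 h later. Total cellular DNA was purified 48 h postinduction. EBV DNA content was taken as (induced − noninduced) over the same difference in untreated cells, and IC50 was derived from the dose-response curve.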
For orientation: In qPCR the cycle at which signal appears reflects the starting amount.

For series [1], the system named is P3HR-1. Description: (§1) Cytotoxicity against human P3HR1 cells assessed as decrease in cell viability after 2 days by trypan blue staining-based light microscopic method. Conditions: p3hr-1, 48 h. The essentials: (§2)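 EBV-positive Burkitt's lymphoma P3HR-1 (clone 16) cells were grown in RPMI 1640 with 10% FBS, streptomycin and penicillin. They were exposed to the compounds, and viable cells were counted by Trypan blue exclusion under a light microscope 2 days post-treatment. Viability was expressed relative to untreated control cells, and CC50 was fitted from dose-response curves.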

The nature of series [2]: Selectivity index, ratio of CC50 for human P3HR1 cells to IC50 for TPA/sodium butyrate-induced EBV lytic DNA replication. The method in brief:
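SI = CC50/IC50. CC50 came from Trypan blue viability counts 2 days after treatment. IC50 came from EBV DNA content 48 h after TPA/butyrate induction of P3HR-1 cells, with compound added at 3 h.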

A short description of series [3]: as §1. Conditions: P3HR1 cells. Set-up: species or system P3HR-1. The method in brief:
as §2

The test system of series [4] is P3HR-1. Description: Cytotoxicity against human P3HR1 cells assessed as decrease in cell viability at 10 uM after 2 days by trypan blue staining-based light microscopic method. Conditions: p3hr-1, 48 h. The method in brief: as §2

By IC50 is commonly meant the concentration that gives 50% inhibition. Read a low IC50 as greater potency. By CC50 is commonly meant the concentration at which the toxic effect on the cells reaches its halfway point.

Activity calls are given as the source filed them. The rule behind the calls is not given here.

With `C=CC(C)(C)c1cc2cc3c(cc2oc1=O)O[C@@H](C(C)(C)OC(=O)OCCc1ccccc1)C3`, in the series with Human gammaherpesvirus 4, the inhibition result was “inactive”. Moreover, in the series with P3HR-1 [1], the Activity result is recorded as “Toxic”.

`C=CC(C)(C)c1cc2cc3c(cc2oc1=O)O[C@@H](C(C)(C)OC(=O)OCc1ccccn1)C3`: the inhibition entry in the series on Human gammaherpesvirus 4 is “Active”.

On to `C=CC(C)(C)c1cc2cc3c(cc2oc1=O)O[C@@H](C(C)(C)OC(=O)CNCCc1ccc(F)cc1)C3`, for which the IC50 with Human gammaherpesvirus 4 is 0.76 µM. Also, the “Ratio CC50/IC50” value in series [2] was found to be 56. Also, the CC50 at 48 h in series [3] came out at 42.6 µM.

For the compound `C=CC(C)(C)c1cc2cc3c(cc2oc1=O)O[C@@H](C(C)(C)OC(=O)OCCN1C(=O)c2ccccc2C1=O)C3`, the half-maximal inhibitory concentration (IC50) in the series with Human gammaherpesvirus 4 was found to be 0.83 µM. Besides, the “Ratio CC50/IC50” value in series [2] is >120. Besides, the CC50 at 48 h in series [3] was > 100 µM.

As for `C=CC(C)(C)c1cc2cc3c(cc2oc1=O)O[C@@H](C(C)(C)OC(=O)CNCC)C3`, in the series with Human gammaherpesvirus 4, the inhibition result is “Active”. For the same compound, the “Ratio CC50/IC50” value in series [2] is recorded as <3. In addition, in the series with P3HR-1 [1], the Activity result is “Toxic”.

For the compound `C=CC(C)(C)c1cc2cc3c(cc2oc1=O)O[C@@H](C(C)(C)OC(=O)NCCO)C3`, the inhibition entry in the series on Human gammaherpesvirus 4 is “Active”.

On to `C=CC(C)(C)c1cc2cc3c(cc2oc1=O)O[C@@H](C(C)(C)OC(=O)NCCN)C3`, for which the inhibition result in the series on Human gammaherpesvirus 4 is “Active”.

With `C=CC(C)(C)c1cc2cc3c(cc2oc1=O)O[C@@H](C(C)(C)OC(=O)NCCCCN)C3`, the inhibition entry with Human gammaherpesvirus 4 is “Active”.

`C=CC(C)(C)c1cc2cc3c(cc2oc1=O)O[C@@H](C(C)(C)OC(=O)CNCCCC)C3`: the inhibition entry in the series with Human gammaherpesvirus 4 is “Active”. The “Ratio CC50/IC50” value in series [2] is listed as <3. Moreover, the Activity result with P3HR-1 [1] is listed as “Toxic”.

As to `C=CC(C)(C)c1cc2cc3c(cc2oc1=O)O[C@@H](C(C)(C)OC(=O)NCCc1ccc(F)cc1)C3`, the midpoint of inhibition in the series with Human gammaherpesvirus 4, the IC50, lay at 1.4 µM. This lies in the single-digit micromolar range.

For `C=CC(C)(C)c1cc2cc3c(cc2oc1=O)O[C@@H](C(C)(C)OC(=O)CNCC1CCCO1)C3` (stereo partly drawn), the inhibition result in the series with Human gammaherpesvirus 4 is “Active”.

Consider `C=CC(C)(C)c1cc2cc3c(cc2oc1=O)O[C@@H](C(C)(C)OC(=O)OCCc1ccc(CC)cn1)C3`, for which the IC50 with Human gammaherpesvirus 4 is 1.5 µM. Also, in series [2], the “Ratio CC50/IC50” value was 801. Further, in series [3], the cytotoxic concentration (CC50) at 48 h is 1200 µM.

Take `C=CC(C)(C)c1cc2cc3c(cc2oc1=O)O[C@@H](C(C)(C)OC(=O)OCCc1ccncc1)C3`: the concentration for half-maximal inhibition (IC50) in the series on Human gammaherpesvirus 4 is 0.32 µM. Further, in series [2], the “Ratio CC50/IC50” value turned out to be 211. Besides, in series [3], the CC50 at 48 h was found to be 67.6 µM.

Consider `C=CC(C)(C)c1cc2cc3c(cc2oc1=O)O[C@@H](C(C)(C)OC(=O)CCl)C3`, for which the Activity result with P3HR-1 [4] is reported as “Toxic”.

For `C=CC(C)(C)c1cc2cc3c(cc2oc1=O)O[C@@H](C(C)(C)OC(=O)CNC1CCCC1)C3`, the half-maximal inhibitory concentration (IC50) in the series with Human gammaherpesvirus 4 turned out to be 2 µM. Besides, the Ratio CC50/IC50 in series [2] was > 20. For the same compound, the 50% cytotoxic concentration (CC50) at 48 h in series [3] turned out to be 40.8 µM.

As for `C=CC(C)(C)c1cc2cc3c(cc2oc1=O)O[C@@H](C(C)(C)OC(=O)CNC)C3`, the inhibition entry with Human gammaherpesvirus 4 was “Active”. In addition, in series [2], the “Ratio CC50/IC50” value is recorded as <3. The Activity result in the series on P3HR-1 [1] is reported as “Toxic”.

`C=CC(C)(C)c1cc2cc3c(cc2oc1=O)O[C@H](C(C)(C)OC(C)=O)C3` showed a half-inhibitory concentration (IC50) with Human gammaherpesvirus 4 of 7 µM. Moreover, in series [2], the “Ratio CC50/IC50” value is given as >21. For the same compound, the CC50 at 48 h in series [3] was > 150 µM.

`C=CC(C)(C)c1cc2cc3c(cc2oc1=O)O[C@@H](C(C)(C)OC(=O)C=C(C)C)C3`: in the series with Human gammaherpesvirus 4, the IC50 was 2.1 µM. In addition, the “Ratio CC50/IC50” value in series [2] was >47. The cytotoxic concentration (CC50) at 48 h in series [3] was > 100 µM.

Take `C=CC(C)(C)c1cc2cc3c(cc2oc1=O)O[C@@H](C(C)(C)OC(=O)NCCOC(C)=O)C3`: the inhibition entry with Human gammaherpesvirus 4 was “Active”.

On to `C=CC(C)(C)c1cc2cc3c(cc2oc1=O)O[C@@H](C(C)(C)O)C3`, for which, in the series on Human gammaherpesvirus 4, the half-inhibitory concentration (IC50) came out at 69.9 µM.

`C=CC(C)(C)c1cc2cc3c(cc2oc1=O)O[C@@H](C(C)(C)OC(=O)NCCC#N)C3`: in the series on Human gammaherpesvirus 4, the inhibition entry was “Active”.

`C=CC(C)(C)c1cc2cc3c(cc2oc1=O)O[C@@H](C(C)(C)OC(C)=O)C3` registered a half-maximal inhibitory concentration (IC50) in the series on Human gammaherpesvirus 4 of 13.8 µM. In addition, in series [2], the “Ratio CC50/IC50” value is recorded as >10. The 50% cytotoxic concentration (CC50) at 48 h in series [3] is > 140 µM.

For `C=CC(C)(C)c1cc2cc3c(cc2oc1=O)OC(C(C)(C)OC(=O)OCCc1scnc1C)C3` (stereo not drawn), in the series on Human gammaherpesvirus 4, the inhibition result is “Active”.

`C=CC(C)(C)c1cc2cc3c(cc2oc1=O)O[C@@H](C(C)(C)OC(=O)OCCc1ccccn1)C3` displayed an IC50 in the series with Human gammaherpesvirus 4 of 6.2 µM. Moreover, in series [2], the “Ratio CC50/IC50” value worked out at 7. Moreover, in series [3], the half-maximal cytotoxic concentration (CC50) at 48 h was 42.7 µM.

As to `C=CC(C)(C)c1cc2cc3c(cc2oc1=O)O[C@@H](C(C)(C)OC(=O)c1ccccc1)C3`, in the series on Human gammaherpesvirus 4, the IC50 came out at 4.5 µM. In series [2], the “Ratio CC50/IC50” value amounted to 83. Also, the CC50 at 48 h in series [3] was 370 µM.

On to `C=CC(C)(C)c1cc2cc3c(cc2oc1=O)O[C@@H](C(C)(C)OC(=O)CNCc1ccco1)C3`, for which the inhibition result in the series on Human gammaherpesvirus 4 is “Active”.
